Laboratory results taken from ChEMBL document CHEMBL4619779, “Tideglusib and Its Analogues As Inhibitors of Staphylococcus aureus SrtA” (J Med Chem, 2020).
≈ marks a conversion by molar mass, not a printed value.

Tests used:
[1] = target: T1, Sortase A (Staphylococcus aureus, UniProt Q9S446, DELTAN24); assay: Inhibition of Staphylococcus aureus SrtA delta N24 mutant expressed in Escherichia coli BL21 (DE3) using Abz-LPATG-Dnp substrate incubated for 20 mins by FRET-based assay
In short: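 His-tagged SrtAΔN24 (1 µM) was preincubated 20 min at rt with compound (0.2–100 µM) in 50 mM Tris-HCl pH 7.5, 150 mM NaCl, 5 mM CaCl2. Abz-LPATG-Dnp was added at 10 µM and fluorescence (ex 309 / em 420 nm) was read each minute for 20 min. IC50 came from a sigmoidal fit. Technical triplicates, three independent experiments.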

[2] = test system: Staphylococcus aureus; assay: Antibacterial activity against Staphylococcus aureus subsp. aureus str. Newman assessed as reduction in bacterial growth incubated for 24 hrs; type: functional
In short: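 Overnight culture diluted 1:1000 in TSB, grown to A600 0.6-0.8, then diluted 1:400 in TSB. Aliquots incubated with the compound at a range of concentrations. A600 read every 1 hr for 24 hr to build growth curves. Technical triplicates per point; three independent experiments.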

[3] = target: T1, Sortase A; assay: Inhibition of Staphylococcus aureus SrtA delta N24 mutant expressed in Escherichia coli BL21 (DE3) assessed as reduction in IsdA (64 to 323 residues) transpeptidation incubated for 20 mins by SDS-PAGE analysis
In short: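 His-tagged SrtAΔN24 (100 µg) was preincubated 20 min at rt with compound (1–25 µM) in 50 mM Tris-HCl pH 7.5, 150 mM NaCl, 5 mM CaCl2. IsdA64-323 (150 µg) and 3 mM Gly3 were then added for 1.5 hr at 37 °C. […] Three independent experiments.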

`O=c1sn(Cc2ccccc2)c(=O)n1CCCl` gave an IC50 [1] of 2 µM, an MIC [2] of 25 µg/mL (≈ 92.3 µM) and an IC50 [3] of 16.7 µM.

With `Cn1c(=O)sn(-c2cccc3ccccc23)c1=O` the IC50 [1] was 0.8 µM, the MIC [2] was 100 µg/mL (≈ 387 µM) and the IC50 [3] was 8 µM.

With `CCn1sc(=O)n(Cc2ccc(Cl)cc2)c1=O` the IC50 [1] was 8.7 µM, the MIC [2] was 6.2 µg/mL (≈ 22.9 µM) and the IC50 [3] was > 50 µM.

In the case of `O=c1sn(-c2cccc3c2CCC3)c(=O)n1Cc1ccccc1`, the IC50 [1] is reported as 4.4 µM, the MIC [2] is reported as > 100 µg/mL and the IC50 [3] is reported as 45.6 µM.

`O=c1sn(Cc2ccccc2)c(=O)n1Cc1ccccc1` gave an IC50 [1] of 7 µM, an MIC [2] of 12.5 µg/mL (≈ 41.9 µM) and an IC50 [3] of 12.9 µM.

`O=c1sn(Cc2ccccc2)c(=O)n1Cc1ccccc1Cl` showed an IC50 [1] of 3.4 µM, an MIC [2] of 12.5 µg/mL (≈ 37.6 µM) and an IC50 [3] of 28 µM.

For `O=c1sn(-c2cccc3ccccc23)c(=O)n1Cc1ccccc1O`, the IC50 [1] was 1.3 µM, the MIC [2] was > 100 µg/mL and the IC50 [3] was 32.2 µM.

`Cc1noc(C)c1-n1sc(=O)n(C(C)C)c1=O` was tested, and the IC50 [1] was 12.6 µM, the MIC [2] was > 100 µg/mL and the IC50 [3] was > 50 µM.

With `O=c1sn(-c2cccc3c2CCCC3)c(=O)n1Cc1ccccc1` the IC50 [1] was 6 µM, the MIC [2] was 50 µg/mL (≈ 148 µM) and the IC50 [3] was 31.9 µM.

In the case of `CCCCn1c(=O)sn(-c2c(C)noc2C)c1=O`, the IC50 [1] is reported as 1.1 µM, the MIC [2] is reported as > 100 µg/mL and the IC50 [3] is reported as 4.1 µM.

With `CCn1sc(=O)n(Cc2ccc(C)cc2)c1=O` the IC50 [1] was 16.7 µM, the MIC [2] was 6.2 µg/mL (≈ 24.8 µM) and the IC50 [3] was > 50 µM.

In the case of `CCn1c(=O)sn(-c2cccc3ccccc23)c1=O`, the IC50 [1] is reported as 0.7 µM, the MIC [2] is reported as > 100 µg/mL and the IC50 [3] is reported as 8.2 µM.

`O=c1sn(-c2cccc3ccccc23)c(=O)n1Cc1ccc(F)cc1` gave an IC50 [1] of 4.1 µM, an MIC [2] of 100 µg/mL (≈ 284 µM) and an IC50 [3] of 5.9 µM.

`O=c1sn(Cc2ccccc2)c(=O)n1Cc1ccc(Cl)c(Cl)c1` showed an IC50 [1] of 2.9 µM, an MIC [2] of 12.5 µg/mL (≈ 34 µM) and an IC50 [3] of 19.7 µM.

`O=c1sn(-c2cccc3ccccc23)c(=O)n1Cc1cccc(O)c1` was tested, and the IC50 [1] was 1.6 µM, the MIC [2] was > 100 µg/mL and the IC50 [3] was 9.2 µM.

With `O=c1sn(Cc2ccccc2)c(=O)n1-c1cccc(F)c1` the IC50 [1] was > 100 µM, the MIC [2] was 12.5 µg/mL (≈ 41.3 µM) and the IC50 [3] was > 50 µM.

`Cc1ccc(Cn2c(=O)sn(-c3c(C)noc3C)c2=O)cc1` was tested, and the IC50 [1] was 1.1 µM, the MIC [2] was > 100 µg/mL and the IC50 [3] was 4.7 µM.

In the case of `Cc1noc(C)c1-n1sc(=O)n(Cc2ccc(Cl)cc2)c1=O`, the IC50 [1] is reported as 1 µM, the MIC [2] is reported as > 100 µg/mL and the IC50 [3] is reported as 4.1 µM.

`Cc1ccc(Cn2c(=O)sn(-c3cccc4ccccc34)c2=O)cc1` gave an IC50 [1] of 1.2 µM, an MIC [2] of 100 µg/mL (≈ 287 µM) and an IC50 [3] of 12.6 µM.

`O=c1sn(CCc2ccccc2)c(=O)n1Cc1ccccc1` showed an IC50 [1] of 10.1 µM, an MIC [2] of 12.5 µg/mL (≈ 40 µM) and an IC50 [3] of 42.7 µM.

For `O=c1sn(CCc2ccccc2)c(=O)n1C1CCCCC1`, the IC50 [1] was > 100 µM, the MIC [2] was 12.5 µg/mL (≈ 41.1 µM) and the IC50 [3] was > 50 µM.

In the case of `CCCCn1sc(=O)n(CCCC)c1=O`, the IC50 [1] is reported as 43.9 µM, the MIC [2] is reported as 3.1 µg/mL (≈ 13.5 µM) and the IC50 [3] is reported as > 50 µM.

`CCn1c(=O)sn(-c2c(C)noc2C)c1=O` was tested, and the IC50 [1] was 1.5 µM, the MIC [2] was > 100 µg/mL and the IC50 [3] was 6.3 µM.

For `O=c1sn(-c2cccc3c2OCO3)c(=O)n1Cc1ccccc1`, the IC50 [1] was 3.4 µM, the MIC [2] was > 100 µg/mL and the IC50 [3] was 4.7 µM.

For `O=c1sn(-c2cccc3ccccc23)c(=O)n1CCc1ccccc1`, the IC50 [1] was 0.6 µM, the MIC [2] was > 100 µg/mL and the IC50 [3] was 27.5 µM.

For `CCCCn1c(=O)sn(-c2cccc3ccccc23)c1=O`, the IC50 [1] was 0.9 µM, the MIC [2] was 100 µg/mL (≈ 333 µM) and the IC50 [3] was 12.6 µM.

For `CCn1sc(=O)n(CCc2ccccc2)c1=O`, the IC50 [1] was 16.3 µM, the MIC [2] was 6.2 µg/mL (≈ 24.8 µM) and the IC50 [3] was > 50 µM.

`Cc1noc(C)c1-n1sc(=O)n(Cc2ccc(Cl)c(Cl)c2)c1=O` was tested, and the IC50 [1] was 0.9 µM, the MIC [2] was > 100 µg/mL and the IC50 [3] was 3.4 µM.

For `CC(C)n1c(=O)sn(CCc2ccccc2)c1=O`, the IC50 [1] was > 100 µM, the MIC [2] was 25 µg/mL (≈ 94.6 µM) and the IC50 [3] was > 50 µM.

In the case of `COc1ccc(Cn2c(=O)sn(-c3c(C)noc3C)c2=O)cc1`, the IC50 [1] is reported as 1.2 µM, the MIC [2] is reported as > 100 µg/mL and the IC50 [3] is reported as 5 µM.

For `CCCCn1c(=O)sn(Cc2ccccc2)c1=O`, the IC50 [1] was 8.4 µM, the MIC [2] was 6.2 µg/mL (≈ 23.5 µM) and the IC50 [3] was 21.2 µM.

In the case of `O=c1sn(C2CCCC2)c(=O)n1C1CCCCC1`, the IC50 [1] is reported as 10.2 µM, the MIC [2] is reported as 6.2 µg/mL (≈ 23.1 µM) and the IC50 [3] is reported as > 50 µM.
